Reference: ChEMBL document CHEMBL2163238, “Design, synthesis, and biological evaluation of N-alkylated deoxynojirimycin (DNJ) derivatives for the treatment of dengue virus infection” (J Med Chem, 2012)

Experiments:
[1] = Antiviral activity against 1 MOI BVDV NADL infected in MDBK cells assessed as reduction in viral titer after 22 hrs; type: functional, cell-based, Bovine viral diarrhea virus 1-NADL
How it was run: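 MDBK cells (2×10^5) infected 24 h after seeding with BVDV NADL at MOI 1, with 1 h adsorption at 37 °C. Washed, then compounds at 0.1–100 μM. Media harvested 22 h post-infection and plaque-titrated on MDBK under 1% methylcellulose for 3 days. Plaques counted directly or after neutral red staining. EC50 from dose–response curves, mean of 3 independent experiments.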

[2] = Selectivity index, ratio of CC50 for MDBK cells to EC50 for BVDV NADL infected in MDBK cells
How it was run: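 MDBK cells infected with BVDV NADL at MOI 1, 1 h at 37 °C, washed, then compounds at 0.1–100 μM. Media harvested at 22 h, plaque-titrated on MDBK under 1% methylcellulose for 3 days, neutral red or direct count. EC50 from yield curves; MTT CC50 in uninfected MDBK; SI = CC50/EC50.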

[3] = Cytotoxicity against MDBK cells assessed as cell viability by MTT assay; type: cell-based, Bos taurus; conditions: cattle
[4] = Bovine viral diarrhea virus isolates and strains, MDBK, 22 h

Row | SMILES | EC50 [1, 4] | Ratio CC50/EC50 [2] | CC50 [3] | EC50 ([1]; mdbk)
1 | CC1CC(OCCCCCCN2C[C@H](O)[C@@H](O)[C@H](O)[C@H]2CO)CC(C)(C)C1 (stereo not given in full) | 0.8 µM | 312 | 250 µM | –
2 | Cc1ccc(C(C)C)c(OCCCCCCN2C[C@H](O)[C@@H](O)[C@H](O)[C@H]2CO)c1 | 0.6 µM | 103 | 62 µM | –
3 | CCCCCC#CCCN1C[C@H](O)[C@@H](O)[C@H](O)[C@H]1CO | > 100 µM | – | > 500 µM | –
4 | Cc1cccc(OCCCCCCN2C[C@H](O)[C@@H](O)[C@H](O)[C@H]2CO)c1.Cl | – | >1250 | – | 0.4 µM
5 | OC[C@@H]1[C@@H](O)[C@H](O)[C@@H](O)CN1CCCCCCOc1ccccc1C(F)(F)F | 1 µM | >500 | > 500 µM | –
6 | Cc1ccc(C(C)(C)C)c(OCCCCCCN2C[C@H](O)[C@@H](O)[C@H](O)[C@H]2CO)c1 | 0.6 µM | 142 | 85 µM | –
7 | CC1CCCC(OCCCCCCN2C[C@H](O)[C@@H](O)[C@H](O)[C@H]2CO)C1C (stereo not given in full) | 1.2 µM | >417 | > 500 µM | –
8 | CC1CCCC(OCCCCCCN2C[C@H](O)[C@@H](O)[C@H](O)[C@H]2CO)C1 (stereo not given in full) | 0.3 µM | >1667 | > 500 µM | –
9 | OC[C@@H]1[C@@H](O)[C@H](O)[C@@H](O)CN1CCCc1ccccc1OC1CCCCC1 | 24 µM | >175 | 420 µM | –
10 | OC[C@@H]1[C@@H](O)[C@H](O)[C@@H](O)CN1CCCc1cccc(OC2CCCCC2)c1 | 3.5 µM | 111 | 390 µM | –
11 | OC[C@@H]1[C@@H](O)[C@H](O)[C@@H](O)CN1CCCCCCOC1CCCCC1C1CCCCC1 (stereo not given in full) | 0.5 µM | 400 | 200 µM | –
12 | CC(C)C(OCCCCCCN1C[C@H](O)[C@@H](O)[C@H](O)[C@H]1CO)C(C)C | 7.5 µM | >67 | > 500 µM | –
13 | CCCCC1CCC(OCCCCCCN2C[C@H](O)[C@@H](O)[C@H](O)[C@H]2CO)CC1 (stereo not given in full) | 1.8 µM | 106 | 190 µM | –
14 | CC/C=C\CCCCCN1C[C@H](O)[C@@H](O)[C@H](O)[C@H]1CO | 11 µM | >45 | > 500 µM | –
15 | CCC1CCCCC1OCCCCCCN1C[C@H](O)[C@@H](O)[C@H](O)[C@H]1CO (stereo not given in full) | 1.5 µM | 300 | 450 µM | –
16 | CCCC1CCCCC1OCCCCCCN1C[C@H](O)[C@@H](O)[C@H](O)[C@H]1CO (stereo not given in full) | 0.5 µM | 300 | 150 µM | –
17 | OC[C@@H]1[C@@H](O)[C@H](O)[C@@H](O)CN1CCCc1ccc(OC2CCCCC2)cc1 | 5.5 µM | 54 | 295 µM | –
18 | Cc1ccc(C(C)C)cc1OCCCCCCN1C[C@H](O)[C@@H](O)[C@H](O)[C@H]1CO | 0.7 µM | 129 | 90 µM | –
19 | OC[C@@H]1[C@@H](O)[C@H](O)[C@@H](O)CN1CCCCCCOc1cc(Cl)ccc1Cl | 1.5 µM | 213 | 320 µM | –
20 | OC[C@@H]1[C@@H](O)[C@H](O)[C@@H](O)CN1CCCCCCOc1c(F)cc(F)cc1F | 5 µM | >100 | > 500 µM | –
21 | CCCCCCCCCN1C[C@H](O)[C@@H](O)[C@H](O)[C@H]1CO | 1.1 µM | 318 | 350 µM | –
22 | OC[C@@H]1[C@@H](O)[C@H](O)[C@@H](O)CN1CCCCCCOc1cccnc1 | 2.5 µM | >200 | > 500 µM | –
23 | CCC(CC)OCCCCCCN1C[C@H](O)[C@@H](O)[C@H](O)[C@H]1CO | 3 µM | 150 | 450 µM | –
24 | OC[C@@H]1[C@@H](O)[C@H](O)[C@@H](O)CN1CCCCCCOc1ccccc1F | 2.8 µM | >179 | > 500 µM | –
